Data as given in ChEMBL document CHEMBL1154849, “Bafilomycins produced in culture by Streptomyces spp. isolated from marine habitats are potent inhibitors of autophagy” (2010).
Calls of active or inactive are those of the source. No cut-off for these calls is given here.

How the values were obtained:
Type in all cases: functional, cell-based
[1] = tested on: MCF7; assay: Induction of autophagosome accumulation in human MCF7 cells expressing EGFP-LC3 assessed as punctate EGFP-LC3 level at => 10 nM after 4 hrs by automated microscopy relative to control
[2] = tested on: MCF7; assay: […] in human MCF7 cells expressing EGFP-LC3 assessed as EGFP levels at 100 nM after 4 hrs by Western blotting relative to control
Summary of the method: (§1)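 MCF-7 cells expressing EGFP-LC3 were exposed for 4 h to compounds alone or in combinations. Free EGFP band formation, a readout of EGFP-LC3 degradation, was followed by Western blot with anti-GFP antibody.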

[3] = tested on: MCF7; assay: Inhibition of rapamycin-induced autophagy in human MCF7 cells expressing EGFP-LC3 assessed as decrease in EGFP levels at 100 nM after 4 hrs by Western blotting relative to control; summary of the method: as §1
[4] = tested on: MCF7; assay: Induction of autophagosome accumulation in human MCF7 cells expressing EGFP-LC3 assessed as punctate EGFP-LC3 level at => 1 nM after 4 hrs by automated microscopy relative to control
[5] = tested on: MCF7; assay: Induction of autophagosome accumulation in human MCF7 cells expressing EGFP-LC3 assessed as punctate EGFP-LC3 level at => 100 nM after 4 hrs by automated microscopy relative to control
[6] = tested on: MCF7; assay: Induction of autophagosome accumulation in human MCF7 cells expressing EGFP-LC3 assessed as punctate EGFP-LC3 level at 0.3 nM after 4 hrs by automated microscopy relative to control
[7] = tested on: MCF7; assay: […] in human MCF7 cells expressing EGFP-LC3 assessed as EGFP levels at 30 nM after 4 hrs by Western blotting relative to control

| SMILES | Activity [1] | Activity [2] | Activity [3] | Activity [4] | Activity [5] | Activity [6] | Activity [7] |
| --- | --- | --- | --- | --- | --- | --- | --- |
| CO/C1=C\C(C)=C\[C@@H](C)[C@@H](O)[C@@H](C)C/C(C)=C/C=C/[C@H](OC)[C@@H]([C@@H](C)[C@@H](O)[C@H](C)[C@@]2(O)C[C@@H](OC(=O)C[C@@H]3SC[C@@H](C(=O)O)NC3=O)[C@H](C)[C@@H](C(C)C)O2)OC1=O | Active | inactive | Active |  |  |  |  |
| CO[C@H]1/C=C/C=C(\C)C[C@H](C)[C@H](O)[C@H](C)/C=C(C)/C=C(\C)C(=O)O[C@@H]1[C@@H](C)[C@@H](O)[C@H](C)[C@@]1(OC)C[C@@H](OC)[C@H](C)[C@@H](C(C)C)O1 |  | inactive | Active | Active |  |  |  |
| CO/C1=C\C(C)=C\[C@@H](C)[C@@H](O)[C@@H](C)C/C(C)=C/C=C/[C@H](OC)[C@@H]([C@@H](C)/C=C(\C)C2=C[C@@H](OC)[C@H](C)[C@@H](C(C)C)O2)OC1=O |  | Active | inactive |  | Active |  |  |
| CO/C1=C\C(C)=C\[C@@H](C)[C@@H](O)[C@@H](C)C/C(C)=C/C=C/[C@H](OC)[C@@H]([C@@H](C)[C@@H](O)[C@H](C)[C@@]2(OC)C[C@@H](OC)[C@H](C)[C@@H](C(C)C)O2)OC1=O | Active | inactive | Active |  |  |  |  |
| CO/C1=C\C(C)=C\[C@@H](C)[C@@H](O)[C@@H](C)C/C(C)=C/C=C/[C@H](OC)[C@@H]([C@@H](C)[C@@H](O)[C@H](C)[C@@]2(O)C[C@@H](OC)[C@H](C)[C@@H](C(C)C)O2)OC1=O [BAFILOMYCIN G] |  | inactive | Active |  |  | Active |  |
| CO/C1=C\C(C)=C\[C@@H](C)[C@@H](O)[C@@H](C)C/C(C)=C/C=C/[C@H](OC)[C@@H]([C@@H](C)[C@@H](O)[C@H](C)[C@@]2(O)C[C@@H](OC(=O)/C=C/C(=O)NC3=C(O)CCC3=O)[C@H](C)[C@@H](C(C)C)O2)OC1=O |  | inactive | Active | Active |  |  |  |
| CO/C1=C\C(C)=C\[C@@H](C)[C@@H](O)[C@@H](C)C/C(C)=C/C=C/[C@H](OC)[C@@H]([C@@H](C)[C@@H](O)[C@H](C)[C@@]2(O)C[C@@H](O)[C@H](C)[C@@H](C(C)C)O2)OC1=O |  | inactive | Active | Active |  |  |  |
| CO[C@H]1/C=C/C=C(\C)C[C@H](C)[C@H](O)[C@H](C)/C=C(C)/C=C(\C)C(=O)O[C@@H]1[C@@H](C)[C@@H](O)[C@H](C)C(=O)/C=C/[C@H](C)[C@H](O)C(C)C | Active | inactive | Active |  |  |  |  |
| CO[C@H]1C[C@@H]2CC[C@@H](C)[C@@](O)(O2)C(=O)C(=O)N2CCCC[C@H]2C(=O)O[C@H]([C@H](C)C[C@@H]2CC[C@@H](O)[C@H](OC)C2)CC(=O)[C@H](C)/C=C(\C)[C@@H](O)[C@@H](OC)C(=O)[C@H](C)C[C@H](C)/C=C/C=C/C=C/1C |  |  |  |  |  |  | Active |
